# Measured values taken from paper PMC12777986 (RSC Medicinal Chemistry, 2025).
# “Also recorded” adds a separate entry of the source.
# Tests used:
# [1] = target: T1, PCFT transporter (Homo sapiens, UniProt Q96NT5); experiment: Folate uptake assay in Caco-2 cell monolayers; type: cell-based; settings: Caco-2, pH 5.5, read-out: inhibition of folate uptake
# T1 sequence (Q96NT5 1-459): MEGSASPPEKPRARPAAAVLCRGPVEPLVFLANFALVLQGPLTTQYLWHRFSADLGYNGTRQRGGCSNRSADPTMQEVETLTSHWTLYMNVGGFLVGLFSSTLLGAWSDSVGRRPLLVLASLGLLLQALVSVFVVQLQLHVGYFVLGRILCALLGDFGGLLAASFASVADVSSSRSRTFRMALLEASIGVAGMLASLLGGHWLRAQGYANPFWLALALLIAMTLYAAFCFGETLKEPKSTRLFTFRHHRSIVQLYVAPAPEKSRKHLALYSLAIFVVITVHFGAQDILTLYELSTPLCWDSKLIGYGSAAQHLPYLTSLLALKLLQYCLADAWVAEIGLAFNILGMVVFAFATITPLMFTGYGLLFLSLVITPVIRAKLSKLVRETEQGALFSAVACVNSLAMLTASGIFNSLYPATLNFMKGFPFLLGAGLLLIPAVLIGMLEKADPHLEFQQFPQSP
# How it was run: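 Caco-2 cells were grown in high-glucose DMEM with 10% FBS, penicillin/streptomycin and NEAA, seeded at 3 × 10^4 cells/well and differentiated 8–10 days. Monolayers were pre-incubated 30 min at 37 °C in HBSS/10 mM MES pH 5.5 with compound (50 μM), pemetrexed or DMSO, then exposed 6 min to 10 nM [3H]folic acid ± inhibitor. Uptake was counted by scintillation, normalized to BCA protein and expressed as % of vehicle. Run in duplicate.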
# [2] = Plasma protein binding, rapid equilibrium dialysis; type: in vitro ADME; settings: human, pH 7.4
# How it was run: (§1)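 Equilibrium dialysis (RED): compound was spiked at 2 μM into human or CD1 mouse plasma against PBS pH 7.4. Warfarin served as positive control. Plates were shaken gently at 37 °C for 6 h, and both chambers were quantified by LC–MS to give the unbound fraction.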
# [3] = Plasma protein binding, rapid equilibrium dialysis; type: in vitro ADME, mouse (strain CD1); settings: CD1, mouse, pH 7.4
# How it was run: as §1
# [4] = Stability in human plasma; type: in vitro ADME; settings: 2 μM, after 4 h
# [5] = Stability in mouse plasma; type: in vitro ADME, mouse (strain CD1); settings: 2 μM, after 4 h
# [6] = Stability in human liver microsomes; type: in vitro ADME; settings: 2 μM, after 2 h
# How it was run: (§2)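 Compound (2 μM) was incubated at 37 °C with human or CD1 mouse liver microsome suspension. The reaction was initiated by adding NADPH as CYP cofactor.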
# [7] = Stability in mouse liver microsomes; type: in vitro ADME, mouse (strain CD1); settings: 2 μM, after 2 h
# How it was run: as §2
# [8] = test system: HepG2 cells; experiment: HepG2 cytotoxicity assay; type: cell-based, human; settings: 50 μM
# How it was run: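 HepG2 cells were kept in DMEM with 10% FBS and penicillin/streptomycin at 37 °C, 5% CO2, seeded ~5000 cells/well and allowed to attach overnight. Serial dilutions of compound in medium were added, with 0.1% DMSO vehicle and terfenadine as positive control. Viability was read by CellTiter-Glo ATP luminescence and normalized to vehicle as % viability per concentration.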
# [9] = Bidirectional Caco-2 cell permeability assay; type: in vitro ADME; settings: human
# [10] = target: cloned hERG potassium channels (Homo sapiens, UniProt Q12809); experiment: hERG assay, automated patch clamp; type: cell-based
# Chain of cloned hERG potassium channels (Q12809 whole entry): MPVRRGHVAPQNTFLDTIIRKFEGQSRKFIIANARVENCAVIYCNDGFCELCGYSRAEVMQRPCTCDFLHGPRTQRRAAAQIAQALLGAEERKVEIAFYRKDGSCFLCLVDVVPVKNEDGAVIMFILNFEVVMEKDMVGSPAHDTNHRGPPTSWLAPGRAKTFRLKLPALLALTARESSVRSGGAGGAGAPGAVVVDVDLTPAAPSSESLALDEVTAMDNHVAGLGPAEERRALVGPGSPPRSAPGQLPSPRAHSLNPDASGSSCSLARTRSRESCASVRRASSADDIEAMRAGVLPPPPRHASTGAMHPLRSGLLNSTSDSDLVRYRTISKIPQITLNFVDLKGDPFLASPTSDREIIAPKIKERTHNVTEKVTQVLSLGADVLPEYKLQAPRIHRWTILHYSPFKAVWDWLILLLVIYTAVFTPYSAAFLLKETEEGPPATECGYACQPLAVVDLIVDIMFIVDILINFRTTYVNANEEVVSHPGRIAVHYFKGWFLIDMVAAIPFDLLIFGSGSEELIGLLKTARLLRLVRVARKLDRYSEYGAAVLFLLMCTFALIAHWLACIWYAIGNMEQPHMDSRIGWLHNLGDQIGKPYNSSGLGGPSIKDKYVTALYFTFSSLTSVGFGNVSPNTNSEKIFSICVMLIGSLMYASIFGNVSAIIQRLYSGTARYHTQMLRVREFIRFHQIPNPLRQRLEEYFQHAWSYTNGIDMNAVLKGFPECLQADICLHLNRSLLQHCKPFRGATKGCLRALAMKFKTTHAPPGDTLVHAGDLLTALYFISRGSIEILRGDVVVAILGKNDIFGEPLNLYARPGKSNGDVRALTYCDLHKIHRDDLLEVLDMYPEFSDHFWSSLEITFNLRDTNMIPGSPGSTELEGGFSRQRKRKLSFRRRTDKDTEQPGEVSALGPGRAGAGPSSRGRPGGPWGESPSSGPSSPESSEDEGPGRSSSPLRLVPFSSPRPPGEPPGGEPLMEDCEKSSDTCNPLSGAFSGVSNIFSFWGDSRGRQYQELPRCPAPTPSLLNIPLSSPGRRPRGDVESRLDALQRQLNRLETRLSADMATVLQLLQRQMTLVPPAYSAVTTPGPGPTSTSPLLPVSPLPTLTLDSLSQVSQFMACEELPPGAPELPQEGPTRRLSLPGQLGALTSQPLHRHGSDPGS
# How it was run: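 Automated parallel patch clamp (QPatch II) was run at room temperature on HEK293 cells expressing KCNH2. Compound was applied at 0.1, 1, 10 and 100 μM (n ≥ 3), at least 6 min per concentration, from DMSO stocks diluted into HEPES-buffered saline. Cisapride 0.05 μM served as positive control. % current inhibition came from steady-state currents before and after each application.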
# [11] = target: T2, CYP1A2 (Homo sapiens, UniProt P05177); experiment: Human liver microsome CYP inhibition assay, CYP1A2; type: biochemical; settings: human liver microsomes
# T2 sequence (P05177 1-516): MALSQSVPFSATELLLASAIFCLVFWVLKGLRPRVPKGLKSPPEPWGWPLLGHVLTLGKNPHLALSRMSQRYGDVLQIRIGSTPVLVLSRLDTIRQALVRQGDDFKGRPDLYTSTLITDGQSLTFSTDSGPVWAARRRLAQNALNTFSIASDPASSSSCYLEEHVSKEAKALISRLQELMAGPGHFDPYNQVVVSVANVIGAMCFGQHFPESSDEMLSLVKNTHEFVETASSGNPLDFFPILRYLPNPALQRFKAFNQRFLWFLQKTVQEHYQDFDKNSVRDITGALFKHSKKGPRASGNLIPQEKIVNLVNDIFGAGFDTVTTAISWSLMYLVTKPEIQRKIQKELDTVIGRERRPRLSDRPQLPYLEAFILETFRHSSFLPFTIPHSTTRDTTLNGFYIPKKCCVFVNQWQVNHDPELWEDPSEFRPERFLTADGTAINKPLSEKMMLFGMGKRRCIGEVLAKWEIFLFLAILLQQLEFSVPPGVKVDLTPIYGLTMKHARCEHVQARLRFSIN
# How it was run: (§3)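 Human liver microsomes were mixed with an isoform-specific CYP substrate and either compound or a positive-control inhibitor, then pre-incubated at 37 °C for 30 min. Reactions were started by adding an NADPH-regenerating system.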
# [12] = target: T3, CYP2B6 (Homo sapiens, UniProt P20813); experiment: Human liver microsome CYP inhibition assay, CYP2B6; type: biochemical; settings: human liver microsomes
# T3 sequence (P20813 1-491): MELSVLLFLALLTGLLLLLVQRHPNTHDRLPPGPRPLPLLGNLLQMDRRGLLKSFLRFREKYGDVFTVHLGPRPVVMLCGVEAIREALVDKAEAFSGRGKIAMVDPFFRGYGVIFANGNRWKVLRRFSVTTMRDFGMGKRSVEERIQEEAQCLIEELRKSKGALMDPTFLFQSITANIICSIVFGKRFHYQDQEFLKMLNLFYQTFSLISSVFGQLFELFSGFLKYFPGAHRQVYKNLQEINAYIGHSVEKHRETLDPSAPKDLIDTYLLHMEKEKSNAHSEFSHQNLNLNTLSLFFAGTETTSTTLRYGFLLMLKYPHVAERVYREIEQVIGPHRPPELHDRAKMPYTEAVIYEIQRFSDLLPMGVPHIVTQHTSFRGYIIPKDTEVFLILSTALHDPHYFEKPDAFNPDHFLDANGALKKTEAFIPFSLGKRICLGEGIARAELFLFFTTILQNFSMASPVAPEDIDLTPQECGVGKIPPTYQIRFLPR
# How it was run: as §3
# [13] = target: T4, CYP2C8 (Homo sapiens, UniProt P10632); experiment: Human liver microsome CYP inhibition assay, CYP2C8; type: biochemical; settings: human liver microsomes
# T4 sequence (P10632 1-490): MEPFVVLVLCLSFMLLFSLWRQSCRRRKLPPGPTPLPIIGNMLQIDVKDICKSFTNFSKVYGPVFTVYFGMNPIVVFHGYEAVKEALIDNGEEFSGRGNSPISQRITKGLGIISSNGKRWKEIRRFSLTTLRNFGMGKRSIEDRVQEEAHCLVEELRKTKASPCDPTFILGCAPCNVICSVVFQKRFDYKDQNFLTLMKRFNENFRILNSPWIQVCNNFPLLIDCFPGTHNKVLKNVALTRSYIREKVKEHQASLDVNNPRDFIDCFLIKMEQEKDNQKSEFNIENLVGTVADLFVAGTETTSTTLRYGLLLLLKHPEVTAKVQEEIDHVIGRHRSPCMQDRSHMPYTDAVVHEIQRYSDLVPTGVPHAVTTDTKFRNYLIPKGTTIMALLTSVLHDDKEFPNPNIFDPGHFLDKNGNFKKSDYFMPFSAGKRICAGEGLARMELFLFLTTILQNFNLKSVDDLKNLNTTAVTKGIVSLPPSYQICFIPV
# How it was run: as §3
# [14] = target: CYP2C9 (Homo sapiens, UniProt P11712); experiment: Human liver microsome CYP inhibition assay, CYP2C9; type: biochemical; settings: human liver microsomes
# Chain of CYP2C9 (P11712 whole entry): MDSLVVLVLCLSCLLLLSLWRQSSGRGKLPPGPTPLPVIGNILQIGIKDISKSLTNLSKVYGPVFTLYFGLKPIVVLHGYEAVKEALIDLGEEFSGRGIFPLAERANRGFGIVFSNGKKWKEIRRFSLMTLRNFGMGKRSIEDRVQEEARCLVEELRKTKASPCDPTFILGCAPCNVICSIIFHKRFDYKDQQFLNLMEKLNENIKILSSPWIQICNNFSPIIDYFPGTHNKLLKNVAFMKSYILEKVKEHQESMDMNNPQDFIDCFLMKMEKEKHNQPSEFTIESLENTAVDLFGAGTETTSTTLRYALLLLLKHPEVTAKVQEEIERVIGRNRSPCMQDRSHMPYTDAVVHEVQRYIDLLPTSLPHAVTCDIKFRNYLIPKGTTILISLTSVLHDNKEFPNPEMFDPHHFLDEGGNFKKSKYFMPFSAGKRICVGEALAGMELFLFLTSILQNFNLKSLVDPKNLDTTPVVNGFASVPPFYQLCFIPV
# How it was run: as §3
# [15] = target: CYP2C19 (Homo sapiens, UniProt P33261); experiment: Human liver microsome CYP inhibition assay, CYP2C19; type: biochemical; settings: human liver microsomes
# Chain of CYP2C19 (P33261 whole entry): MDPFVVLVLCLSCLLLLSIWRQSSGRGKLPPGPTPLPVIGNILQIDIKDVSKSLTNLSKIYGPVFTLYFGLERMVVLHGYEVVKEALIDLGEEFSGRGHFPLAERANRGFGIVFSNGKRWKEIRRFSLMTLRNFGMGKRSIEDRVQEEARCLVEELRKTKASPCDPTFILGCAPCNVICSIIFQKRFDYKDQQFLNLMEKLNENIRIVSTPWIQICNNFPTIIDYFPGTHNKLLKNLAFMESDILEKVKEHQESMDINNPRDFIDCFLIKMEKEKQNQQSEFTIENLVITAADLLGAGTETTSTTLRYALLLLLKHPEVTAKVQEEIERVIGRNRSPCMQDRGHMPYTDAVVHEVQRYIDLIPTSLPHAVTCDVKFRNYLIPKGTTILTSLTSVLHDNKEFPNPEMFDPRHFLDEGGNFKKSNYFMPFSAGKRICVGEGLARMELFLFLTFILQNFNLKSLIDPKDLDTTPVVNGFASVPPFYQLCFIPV
# How it was run: as §3
# [16] = target: CYP2D6 (Homo sapiens, UniProt P10635); experiment: Human liver microsome CYP inhibition assay, CYP2D6; type: biochemical; settings: human liver microsomes
# Chain of CYP2D6 (P10635 whole entry): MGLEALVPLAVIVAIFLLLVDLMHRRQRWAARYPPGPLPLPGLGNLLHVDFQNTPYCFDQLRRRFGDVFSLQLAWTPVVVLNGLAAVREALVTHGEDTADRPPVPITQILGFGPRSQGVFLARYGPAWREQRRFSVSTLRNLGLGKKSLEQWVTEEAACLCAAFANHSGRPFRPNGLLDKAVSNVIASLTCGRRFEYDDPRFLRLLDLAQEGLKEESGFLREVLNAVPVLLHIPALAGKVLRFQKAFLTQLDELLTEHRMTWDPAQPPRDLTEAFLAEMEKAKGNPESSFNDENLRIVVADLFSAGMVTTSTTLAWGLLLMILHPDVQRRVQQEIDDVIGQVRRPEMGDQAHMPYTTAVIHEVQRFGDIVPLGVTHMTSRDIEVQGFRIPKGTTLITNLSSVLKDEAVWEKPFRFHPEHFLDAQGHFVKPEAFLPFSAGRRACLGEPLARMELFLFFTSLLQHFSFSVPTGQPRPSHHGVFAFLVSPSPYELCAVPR
# How it was run: as §3
# [17] = target: CYP3A4 (Homo sapiens, UniProt P08684); experiment: Human liver microsome CYP inhibition assay, CYP3A4; type: biochemical; settings: human liver microsomes
# Chain of CYP3A4 (P08684 whole entry): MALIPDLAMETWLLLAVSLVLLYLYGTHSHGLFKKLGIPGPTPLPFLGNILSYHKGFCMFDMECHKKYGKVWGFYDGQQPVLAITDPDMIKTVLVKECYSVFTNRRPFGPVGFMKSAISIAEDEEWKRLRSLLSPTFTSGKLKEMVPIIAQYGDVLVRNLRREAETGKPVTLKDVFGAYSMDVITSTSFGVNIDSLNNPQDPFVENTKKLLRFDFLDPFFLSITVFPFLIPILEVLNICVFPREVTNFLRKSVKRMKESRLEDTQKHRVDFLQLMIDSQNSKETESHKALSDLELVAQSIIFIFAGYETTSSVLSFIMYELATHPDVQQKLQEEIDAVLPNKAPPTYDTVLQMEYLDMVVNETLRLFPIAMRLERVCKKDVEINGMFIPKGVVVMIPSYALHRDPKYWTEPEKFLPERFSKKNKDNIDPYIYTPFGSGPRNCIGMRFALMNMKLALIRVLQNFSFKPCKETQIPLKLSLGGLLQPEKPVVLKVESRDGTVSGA
# How it was run: as §3
# [18] = Single-dose pharmacokinetics in mice; type: in vivo, male CD1 mice
# [19] = Single-dose pharmacokinetics in rats; type: in vivo, male Sprague–Dawley rats; settings: rats vs mice, oral single dose
# How it was run: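 Male Sprague–Dawley rats with jugular vein cannulas (n = 3/group) were fasted overnight, with food returned 4 h post-dose. Single oral gavage of 100 or 200 mg kg−1 (10 or 20 mg mL−1; 10 mL kg−1) in 40% DMSO/60% 0.5% methyl cellulose. Cannula blood was drawn at 0.5, 1, 2, 4, 6, 8 and 24 h into K2EDTA, spun to plasma at 5 °C and stored at −70 °C for PK analysis.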
# [20] = Single-dose safety observation and gross necropsy in mice; type: in vivo, male CD1 mice
# How it was run: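 Male CD1 mice (n = 3/group) were housed individually in metabolic cages and fasted 4 h, with food returned 2 h post-dose. They received one oral gavage of 25, 50 or 100 mg kg−1 (2.5–10 mg mL−1; 10 mL kg−1) in 40% DMSO/60% 0.5% methyl cellulose. Animals were monitored 14 days and weighed pre-dose and on days 7 and 14. CO2 euthanasia was followed by gross necropsy.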
# [21] = Single-dose safety observation and gross necropsy in rats; type: in vivo, male Sprague–Dawley rats
# How it was run: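 Male Sprague–Dawley rats (n = 3/group) were housed in metabolic cages and fasted overnight, with food returned 4 h post-dose. They received one oral gavage of 100 or 200 mg kg−1 (10 mL kg−1) in 40% DMSO/60% 0.5% methyl cellulose. Animals were monitored for 14 days, with body weight recorded before dosing and on days 7 and 14. Gross necropsy was done after CO2 euthanasia.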
# [22] = test system: C. elegans strain N2; experiment: C. elegans lifespan assay; type: in vivo; settings: for maximal lifespan: untreated 27 d
# [23] = test system: Salmonella typhimurium tester strains TA98, TA100, TA1535, TA1537 and Escherichia coli strain WP2 uvrA; experiment: Ames bacterial reverse mutation assay; settings: 1.4 × 10^−7 to 2.3 mM
# [24] = male, CD1, mouse, plasma, po, 100 mg/kg
# [25] = monitored 14 days after single oral dose
# [26] = continuous exposure, 50 and 100 μM
structure (smiles),measurement,setting,value
"Nc1nc2[nH]cc(CCc3ccc(C(=O)N[C@@H](CCC(=O)O)C(=O)O)cc3)c2c(=O)[nH]1 [pemetrexed, reference compound]",inhibition at 50 µM,[1],62%
"CC(=O)N1CCC(C(=O)N2CCN3C(=O)c4cc(-c5ccccc5)ccc4NC(=O)C3C2)CC1 (centres unmarked) [MPOL_B_1, 13-(1-acetylpiperidine-4-carbonyl)-5-phenyl-1,9,13-triazatricyclo[9.4.0.03,8]pentadeca-3(8),4,6-triene-2,10-dione]",inhibition at 50 µM,[1],42%
same,"fraction unbound at 6 h, 2 μM",[2],0.525 ± 0.08
same,"fraction unbound at 6 h, 2 μM",[3],0.294 ± 0.059
same,Stability in human plasma,[4],>90% after 4 h
same,Stability in mouse plasma,[5],>90% after 4 h
same,Stability in human microsomes,[6],>90% after 2 h
same,Stability in mouse microsomes,[7],83% after 2 h
same,Hep2 cells cytotoxicity,[8],Not significant
same,"Papp A→B at 2 h, 10 μM",[9],0.37 ×10⁻⁶ cm/s
same,"Papp B→A at 2 h, 10 μM",[9],7.17 ×10⁻⁶ cm/s
same,IC50,[10],87 µM
same,"inhibition at 5 min, 50 µM",[11],5.2%
same,"inhibition at 5 min, 50 µM",[12],0%
same,"inhibition at 5 min, 50 µM",[13],4.9%
same,"inhibition at 5 min, 50 µM",[14],11.4%
same,"inhibition at 5 min, 50 µM",[15],19.4%
same,"inhibition at 5 min, 50 µM",[16],16.9%
same,"inhibition at 5 min, 50 µM",[17],22.5%
same,concentration of the drug in fecal samples,[18]; collected 24 hours after oral administration,5 to 10 mg/g
same,AUC(0-t),[18]; [24],2380 ± 1180 ng·h/mL
same,Cmax,[18]; [24],416 ± 67 ng/mL
same,Tmax,[18]; [24],1.7 ± 0.6 h
same,half-life,[18]; [24],342 ± 246 min
same,systemic bioavailability (dose proportionality of AUC),"[18]; mice, oral gavage 25, 50 and 100 mg kg^−1",became saturated at doses of 50 mg kg^−1 and above
same,"systemic bioavailability in rats, times lower than in mice",[19],approximately 10 times
same,gross necropsy,"[20]; group 2, 50 mg kg^−1","had an enlarged stomach when gross necropsy was performed, and another from the same group had dark patches on the lungs"
same,gross necropsy,[20]; highest dose (100 mg kg^−1),no organ pathologies or other abnormalities; also recorded: No abnormalities
same,body weight loss,[20]; [25],no significant body weight loss
same,signs of illness,[20]; [25],no signs of illness
same,gross necropsy,"[21]; group 1, 100 mg kg^−1",enlarged stomach and caecum and blood in the abdominal cavity
same,gross necropsy,[21]; highest dose (200 mg kg^−1),no organ pathologies or other abnormalities
same,body weight loss,[21]; [25],no significant body weight loss
same,signs of illness,[21]; [25],no signs of illness
same,maximal lifespan,[22]; 50 μM,35 days
same,maximal lifespan,[22]; 100 μM,35 days
same,increase of lifespan,[22]; C. elegans,up to 30%
same,longer maximal lifespan,[22]; [26],~30%
same,longer mean lifespan,[22]; [26],~30%
same,Ames mutagenicity test,[23],Not mutagenic
"Cc1ccc(NC(=O)N2Cc3[nH]cnc3C[C@H]2c2nc(-c3ccc4c(c3)OCO4)no2)cc1 [MPOL_D_1, (6S)-6-[3-(2H-1,3-benzodioxol-5-yl)-1,2,4-oxadiazol-5-yl]-N-(4-methylphenyl)3H,4H,5H,6H,7H-imidazo[4,5-c]pyridine-5-carboxamide]",effect on lifespan,"[22]; dose range 1–100 μM, compared with MPOL_B_1",did not exhibit similar effects
